Laboratory results reported in ChEMBL document CHEMBL1800030, “Synthesis and biological evaluation of anilino substituted pyrimidine linked pyrrolobenzodiazepines as potential anticancer agents” (Bioorg Med Chem Lett, 2010).
Activity calls are given as the source filed them.

Experiments:
[1] = test system: Nucleic Acid; test: Binding affinity to calf thymus DNA assessed as change in melting temperature at compound to DNA molar ratio of 1:5 at pH 7 after 18 hrs at 37 degC by thermal denaturation assay; assay type: nucleic-acid assay; details: Bos taurus
[2] = test system: Nucleic Acid; test: Inhibition of BamH1-induced DNA cleavage activity in Escherichia coli pBR322 at 4 uM after 24 hrs by agarose gel electrophoresis; assay type: nucleic-acid assay
Procedure, shortened: (§1)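 pBR322 plasmid DNA was incubated with compound at 2–32 µM and then digested with BamHI. Restriction-digestion inhibition was judged against cut (BamHI, no compound) and uncut vector lanes.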

[3] = test system: Nucleic Acid; test: Inhibition of BamH1-induced DNA cleavage activity in Escherichia coli pBR322 at 8 uM after 24 hrs by agarose gel electrophoresis; assay type: nucleic-acid assay; procedure, shortened: as §1
[4] = test system: MCF7; test: Cytotoxicity against human MCF7 cells after 48 hrs by SRB assay; assay type: functional; details: MCF7, 48 h
Procedure, shortened: (§2)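 Cells from human breast, oral, ovary, colon, lung, prostate and cervix cancer lines were tested by sulforhodamine B assay. GI50 is 50% growth inhibition, given as mean ± SEM of three determinations. Activity cutoff was GI50 ≤10^-5 M. Adriamycin served as positive control.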

[5] = test system: A2780; test: Cytotoxicity against human A2780 cells after 48 hrs by SRB assay; assay type: functional; details: A2780, 48 h; procedure, shortened: as §2
[6] = test system: KB; test: Cytotoxicity against human KB cells after 48 hrs by SRB assay; assay type: functional; procedure, shortened: as §2
[7] = test system: PC-3; test: Cytotoxicity against human PC3 cells after 48 hrs by SRB assay; assay type: functional; details: PC-3, 48 h; procedure, shortened: as §2
[8] = test system: SiHa; test: Cytotoxicity against human SiHa cells after 48 hrs by SRB assay; assay type: functional; procedure, shortened: as §2
[9] = Cytotoxicity against human Gurav cells after 48 hrs by SRB assay; assay type: functional; procedure, shortened: as §2
[10] = Cytotoxicity against human DWD cells after 48 hrs by SRB assay; assay type: functional; procedure, shortened: as §2
[11] = test system: COLO 205; test: Cytotoxicity against human COLO205 cells after 48 hrs by SRB assay; assay type: functional; details: COLO 205, 48 h; procedure, shortened: as §2
[12] = test system: HOP-62; test: Cytotoxicity against human HOP62 cells after 48 hrs by SRB assay; assay type: functional; details: HOP-62, 48 h; procedure, shortened: as §2
[13] = test system: ZR-75-1; test: Cytotoxicity against human ZR-75-1 cells after 48 hrs by SRB assay; assay type: functional; details: ZR-75-1, 48 h; procedure, shortened: as §2
[14] = test system: A549; test: Cytotoxicity against human A549 cells after 48 hrs by SRB assay; assay type: functional; details: A549, 48 h; procedure, shortened: as §2
[15] = test system: A-375; test: Cytotoxicity against human A375 cells after 24 hrs by MTT assay; assay type: functional, cell-based; details: A-375, 24 h
Procedure, shortened: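 MTT proliferation assay on A375 cells, with the IC50 derived from it.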

[16] = test system: A-375; test: Cytotoxicity against human A375 cells assessed as cell viability at 4 uM after 24 hrs by real time cell analyzer; assay type: functional; details: A-375, 24 h, read-out: Activity
Procedure, shortened: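 A375 cell viability was measured after exposure to compound at 4 µM, with percent viability reported.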

[17] = test system: A-375; test: Cell cycle arrest in human A375 cells assessed as accumulation at G0/G1 phase at 4 uM after 24 hrs by propidium iodide staining based FACS analysis (reference value: 64.7 to 66.26%); assay type: functional
[18] = test system: A-375; test: Cell cycle arrest in human A375 cells assessed as accumulation at S phase at 4 uM after 24 hrs by propidium iodide staining based FACS analysis (reference value: 12.04 to 15.67%); assay type: functional
[19] = test system: A-375; test: Cell cycle arrest in human A375 cells assessed as accumulation at G2/M phase at 4 uM after 24 hrs by propidium iodide staining based FACS analysis (reference value: 17.65 to 23.26%); assay type: functional
[20] = test system: A-375; test: Induction of apoptosis in human A375 cells at 4 uM after 24 hrs by FACS analysis (reference value: 5.61%); assay type: functional
[21] = test system: A-375; test: Upregulation of p53 gene expression in human A375 cells at 4 uM after 24 hrs by Western blot analysis; assay type: functional, cell-based
Procedure, shortened: (§3)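 A375 cells were treated at 4 µM for 24 h, then p53 or cytosolic cytochrome c levels were measured by Western blot. β-Actin served as loading control. Controls were untreated cells and untreated cells plus DMSO.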

[22] = test system: A-375; test: Induction of mitochondrial dysfunction in human A375 cells assessed as increase in cytosolic cytochrome c level at 4 uM after 24 hrs by Western blot analysis; assay type: functional, cell-based; procedure, shortened: as §3
[23] = test system: A-375; test: Induction of apoptosis in human A375 cells assessed as PARP cleavage at 4 uM after 24 hrs by Western blot analysis
[24] = test system: Nucleic Acid; test: Inhibition of BamH1-induced DNA cleavage activity in Escherichia coli pBR322 at 16 uM after 24 hrs by agarose gel electrophoresis; assay type: nucleic-acid assay
Procedure, shortened: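 RED100 restriction-digestion assay: pBR322 vector DNA incubated with compound at 2, 4, 8, 16 and 32 µM, then digested with BamHI. Lanes are compared with uncut vector and with vector cut by BamHI without compound. DNA binding is read as inhibition of BamHI cleavage.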

SMILES	ΔTm [1]	inhibition [2]	GI50 [4]	GI50 [5]	GI50 [6]	GI50 [7]	GI50 [8]	GI50 [9]	GI50 [10]	GI50 [11]	GI50 [12]	GI50 [13]	GI50 [14]	IC50 [15]	viability at 4 µM [16]	Activity [17]	Activity [18]	Activity [19]	Activity [20]	Activity [21]	other results
COc1cc2c(cc1OCc1ccc(C(=O)Nc3ccc(C)c(Nc4nccc(-c5cccnc5)n4)c3)cc1)N=C[C@@H]1CCCN1C2=O	6.8 °C	inactive	140 nM	130 nM	140 nM	150 nM	170 nM	< 100 nM	130 nM	120 nM	170 nM	160 nM	140 nM	1100 nM	48%	80.98%	13.55%	5.67%	49.7%	Active	inhibition [3]: Active; Activity [22]: Active; Activity [23]: Active
Cc1ccc(NC(=O)c2ccc(CBr)cc2)cc1Nc1nccc(-c2cccnc2)n1	–	–	–	–	–	–	–	–	–	–	–	–	–	–	–	68%	11%	21%	–	–	–
COc1cc2c(cc1OCCCCC(=O)Nc1ccc(C)c(Nc3nccc(-c4cccnc4)n3)c1)N=C[C@@H]1CCCN1C2=O	2.1 °C	inactive	170 nM	2400 nM	180 nM	2030 nM	2200 nM	< 100 nM	2500 nM	2300 nM	160 nM	170 nM	2300 nM	5500 nM	72%	80.98%	13.98%	6.47%	41.59%	Active	Activity [22]: Active; Activity [23]: Active
COc1cc2c(cc1OCc1ccc(C(=O)Nc3ccc(C)c(Nc4nccc(-c5cccnc5)n4)c3)cc1)N=C[C@@H]1C[C@H](F)CN1C2=O	7.1 °C	inactive	< 100 nM	130 nM	120 nM	140 nM	120 nM	130 nM	140 nM	< 100 nM	150 nM	150 nM	160 nM	160 nM	33.7%	98.44%	0.2%	0.16%	83.86%	Active	inhibition [3]: Active; Activity [22]: Active; Activity [23]: Active
COc1cc2c(cc1O)N=C[C@@H]1CCCN1C2=O	0.7 °C	–	170 nM	140 nM	170 nM	200 nM	170 nM	160 nM	–	110 nM	150 nM	–	160 nM	–	–	–	–	–	–	–	inhibition [24]: Active
COc1cc2c(cc1OCCCCC(=O)Nc1ccc(C)c(Nc3nccc(-c4cc(OC)c(OC)c(OC)c4)n3)c1)N=C[C@@H]1C[C@H](F)CN1C2=O	2.5 °C	inactive	160 nM	180 nM	170 nM	170 nM	1800 nM	150 nM	180 nM	2100 nM	120 nM	2700 nM	2500 nM	5600 nM	64.9%	76.76%	17.19%	6.04%	36.15%	Active	Activity [22]: Active; Activity [23]: Active
COc1cc2c(cc1OCCCCC(=O)Nc1ccc(C)c(Nc3nccc(-c4cc(OC)c(OC)c(OC)c4)n3)c1)N=C[C@@H]1CCCN1C2=O	1.4 °C	–	2000 nM	180 nM	170 nM	1800 nM	1800 nM	2000 nM	1800 nM	2300 nM	2400 nM	2600 nM	2300 nM	–	–	–	–	–	–	–	–
COc1cccc2c1C(=O)c1c(O)c3c(c(O)c1C2=O)C[C@@](O)(C(=O)CO)C[C@@H]3O[C@H]1C[C@H](N)[C@H](O)[C@H](C)O1 [DOXORUBICIN]	–	–	< 100 nM	< 100 nM	110 nM	170 nM	2100 nM	120 nM	< 100 nM	< 100 nM	140 nM	130 nM	150 nM	–	–	–	–	–	–	–	–
